In ChEMBL document CHEMBL2424622, “Development of amino-pyrimidine inhibitors of c-Jun N-terminal kinase (JNK): kinase profiling guided optimization of a 1,2,3-benzotriazole lead” (Bioorg Med Chem Lett, 2013) one finds inhibition and Ratio IC50 data, which are given here for seven compounds.

The term inhibition denotes how much of the control response was suppressed.

Assay [1] has as its target T1, Testis-specific serine/threonine-protein kinase 1 (Homo sapiens) (UniProt Q9BXA7).
T1 sequence (whole entry): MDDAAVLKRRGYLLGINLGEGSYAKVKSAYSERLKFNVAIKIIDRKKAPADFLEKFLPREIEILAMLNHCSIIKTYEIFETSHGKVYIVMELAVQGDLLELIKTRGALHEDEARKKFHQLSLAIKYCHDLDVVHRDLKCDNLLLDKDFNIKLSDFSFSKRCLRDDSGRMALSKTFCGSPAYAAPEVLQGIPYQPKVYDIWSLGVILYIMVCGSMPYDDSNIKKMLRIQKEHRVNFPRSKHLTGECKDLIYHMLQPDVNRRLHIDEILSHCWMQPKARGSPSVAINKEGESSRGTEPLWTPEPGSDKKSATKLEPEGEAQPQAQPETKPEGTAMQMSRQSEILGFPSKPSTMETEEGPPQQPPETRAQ
Kind of assay: Competitive binding affinity to TSSK1 (unknown origin) at 10 uM in presence of ATP relative to control.

For assay [2], the target named is T2, Serine/threonine-protein kinase 17B (Homo sapiens) (UniProt O94768).
T2 sequence (whole entry): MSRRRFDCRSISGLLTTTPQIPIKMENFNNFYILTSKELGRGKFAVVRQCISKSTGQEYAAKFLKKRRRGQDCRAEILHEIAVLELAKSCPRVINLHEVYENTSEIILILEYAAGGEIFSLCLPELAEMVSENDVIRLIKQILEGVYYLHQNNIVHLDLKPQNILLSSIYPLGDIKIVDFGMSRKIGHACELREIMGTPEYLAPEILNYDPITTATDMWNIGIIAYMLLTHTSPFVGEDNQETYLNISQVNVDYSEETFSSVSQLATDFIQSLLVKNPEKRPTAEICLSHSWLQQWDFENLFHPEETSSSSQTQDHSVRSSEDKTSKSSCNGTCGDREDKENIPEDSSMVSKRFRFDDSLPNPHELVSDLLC
Kind of assay: Competitive binding affinity to DRAK2 (unknown origin) at 10 uM in presence of ATP relative to control.

Assay [3] concerns the target T3, Dual specificity mitogen-activated protein kinase kinase 3 (Homo sapiens) (UniProt P46734).
T3 sequence (whole entry): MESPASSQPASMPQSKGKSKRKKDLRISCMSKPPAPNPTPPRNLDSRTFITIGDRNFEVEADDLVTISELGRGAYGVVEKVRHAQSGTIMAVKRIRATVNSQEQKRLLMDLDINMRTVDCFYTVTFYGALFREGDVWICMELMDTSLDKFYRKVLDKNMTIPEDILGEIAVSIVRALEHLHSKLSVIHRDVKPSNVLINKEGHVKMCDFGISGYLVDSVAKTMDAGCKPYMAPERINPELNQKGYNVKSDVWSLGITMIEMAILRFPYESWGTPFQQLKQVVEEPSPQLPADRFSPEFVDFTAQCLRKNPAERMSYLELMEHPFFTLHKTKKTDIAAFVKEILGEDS
Kind of assay: Competitive binding affinity to MEK3 (unknown origin) at 10 uM in presence of ATP relative to control.

Assay [4] has as its target cAMP-dependent protein kinase catalytic subunit beta (Homo sapiens) (UniProt P22694). As to the kind of experiment: Competitive binding affinity to PKAC-beta (unknown origin) at 10 uM in presence of ATP relative to control. The gist of the method:
(§1)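 In vitro ATP-site competition binding assay across a diverse panel of 128 kinases, with compound tested at a single concentration. Kinase selectivity scores (S15) were calculated from the panel profiles.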

Assay [5] concerns the target Serine/threonine-protein kinase PAK 2 (Homo sapiens) (UniProt Q13177). Kind of assay: Competitive binding affinity to PAK2 (unknown origin) at 10 uM in presence of ATP relative to control. In a few lines: as §1
Assay [6] concerns Proto-oncogene tyrosine-protein kinase receptor Ret (Homo sapiens), P07949 [M918T]. Kind of assay: Competitive binding affinity to RET M918T mutant (unknown origin) at 10 uM in presence of ATP relative to control.
Chain of Proto-oncogene tyrosine-protein kinase receptor Ret (Homo sapiens), P07949 [M918T] (P07949 whole entry M918T): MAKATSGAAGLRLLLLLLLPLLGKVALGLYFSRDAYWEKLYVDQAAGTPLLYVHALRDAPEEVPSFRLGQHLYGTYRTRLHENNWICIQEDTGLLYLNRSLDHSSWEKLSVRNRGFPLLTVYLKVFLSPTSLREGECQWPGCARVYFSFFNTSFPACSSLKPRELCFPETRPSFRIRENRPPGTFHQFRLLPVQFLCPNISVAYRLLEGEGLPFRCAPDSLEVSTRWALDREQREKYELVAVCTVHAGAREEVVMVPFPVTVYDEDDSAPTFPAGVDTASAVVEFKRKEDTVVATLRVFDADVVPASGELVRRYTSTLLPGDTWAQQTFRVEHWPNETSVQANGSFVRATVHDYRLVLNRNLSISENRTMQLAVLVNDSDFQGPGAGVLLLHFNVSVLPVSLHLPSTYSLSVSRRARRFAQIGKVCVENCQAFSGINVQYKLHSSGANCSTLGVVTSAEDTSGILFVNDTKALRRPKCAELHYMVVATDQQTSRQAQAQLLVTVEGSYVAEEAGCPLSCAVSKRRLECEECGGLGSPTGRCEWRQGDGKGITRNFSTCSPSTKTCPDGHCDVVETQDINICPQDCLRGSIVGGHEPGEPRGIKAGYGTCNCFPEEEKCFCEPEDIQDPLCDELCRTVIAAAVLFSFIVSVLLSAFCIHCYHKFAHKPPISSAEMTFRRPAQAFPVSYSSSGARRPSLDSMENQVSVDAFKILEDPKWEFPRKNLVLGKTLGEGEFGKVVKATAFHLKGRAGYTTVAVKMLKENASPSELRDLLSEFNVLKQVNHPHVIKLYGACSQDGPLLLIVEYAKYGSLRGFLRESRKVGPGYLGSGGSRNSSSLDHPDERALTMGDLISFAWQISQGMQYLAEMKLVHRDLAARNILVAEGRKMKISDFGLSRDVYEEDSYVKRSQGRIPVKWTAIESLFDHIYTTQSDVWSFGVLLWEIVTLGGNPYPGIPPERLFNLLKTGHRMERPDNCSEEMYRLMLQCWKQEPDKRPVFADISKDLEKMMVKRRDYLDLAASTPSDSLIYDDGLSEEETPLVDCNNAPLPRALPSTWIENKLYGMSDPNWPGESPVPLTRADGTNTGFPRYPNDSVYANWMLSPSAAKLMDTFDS
Assay [7] concerns the target T4, Calcium/calmodulin-dependent protein kinase type IV (Homo sapiens) (UniProt Q16566).
T4 sequence (whole entry): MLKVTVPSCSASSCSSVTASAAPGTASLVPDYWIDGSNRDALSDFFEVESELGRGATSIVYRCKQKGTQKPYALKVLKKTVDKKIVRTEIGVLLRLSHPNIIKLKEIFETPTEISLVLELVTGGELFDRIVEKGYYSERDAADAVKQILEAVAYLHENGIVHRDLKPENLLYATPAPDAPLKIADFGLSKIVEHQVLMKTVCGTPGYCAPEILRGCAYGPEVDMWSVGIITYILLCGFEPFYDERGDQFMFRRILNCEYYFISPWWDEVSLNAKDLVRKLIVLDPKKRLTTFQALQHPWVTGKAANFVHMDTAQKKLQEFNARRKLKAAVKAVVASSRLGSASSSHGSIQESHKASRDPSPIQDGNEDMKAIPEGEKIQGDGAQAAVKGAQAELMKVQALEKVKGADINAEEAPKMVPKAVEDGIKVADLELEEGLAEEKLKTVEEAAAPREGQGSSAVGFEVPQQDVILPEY
As to the kind of experiment: Competitive binding affinity to CAMK4 (unknown origin) at 10 uM in presence of ATP relative to control.

Assay [8] concerns the target Serine/threonine-protein kinase N1 (Homo sapiens) (UniProt Q16512). As to the kind of experiment: Competitive binding affinity to PKN1 (unknown origin) at 10 uM in presence of ATP relative to control.
Assay [9] has as its target Myosin light chain kinase, smooth muscle (Homo sapiens) (UniProt Q15746). As to the kind of experiment: Competitive binding affinity to MYLK (unknown origin) at 10 uM in presence of ATP relative to control.
Assay [10] has the same target. Kind of assay: Competitive binding affinity to MLCK (unknown origin) at 10 uM in presence of ATP relative to control.
Assay [11] addresses Cyclin-dependent kinase 11B (Homo sapiens, UniProt P21127). As to the kind of experiment: Competitive binding affinity to CDC2L1 (unknown origin) at 10 uM in presence of ATP relative to control. The gist of the method: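 In vitro ATP-site competition binding format, run as one member of a diverse 128-kinase profiling panel. Each compound was tested at a single concentration across the whole panel.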

The species named for the next assay is Homo sapiens. As to the kind of experiment: Selectivity ratio of IC50 for human JNK2 to IC50 for human JNK1. In a few lines: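 JNK1 and JNK2 activities were each measured as phosphorylation of GST-ATF2 (19–96) with [γ-33P]ATP, and IC50s were determined for each enzyme. The ratio is JNK2 IC50 over JNK1 IC50. IC50s are the mean of at least three experiments.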

Chain of Serine/threonine-protein kinase PAK 2 (Homo sapiens) (Q13177 whole entry): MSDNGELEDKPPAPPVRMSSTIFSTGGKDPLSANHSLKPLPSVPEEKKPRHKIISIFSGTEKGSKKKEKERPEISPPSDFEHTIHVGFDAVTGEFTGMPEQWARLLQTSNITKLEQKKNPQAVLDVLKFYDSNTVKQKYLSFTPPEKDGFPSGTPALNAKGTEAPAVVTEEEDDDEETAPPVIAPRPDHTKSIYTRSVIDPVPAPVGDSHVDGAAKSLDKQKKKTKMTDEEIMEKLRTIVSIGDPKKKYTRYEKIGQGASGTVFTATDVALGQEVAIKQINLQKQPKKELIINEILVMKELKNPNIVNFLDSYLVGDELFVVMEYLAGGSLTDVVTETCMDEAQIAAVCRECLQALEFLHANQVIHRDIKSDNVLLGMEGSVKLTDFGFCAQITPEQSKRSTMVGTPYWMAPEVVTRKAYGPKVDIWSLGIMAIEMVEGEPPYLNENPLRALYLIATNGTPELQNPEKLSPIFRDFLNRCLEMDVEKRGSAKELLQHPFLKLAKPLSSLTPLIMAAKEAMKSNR
Chain of Myosin light chain kinase, smooth muscle (Homo sapiens) (Q15746 whole entry): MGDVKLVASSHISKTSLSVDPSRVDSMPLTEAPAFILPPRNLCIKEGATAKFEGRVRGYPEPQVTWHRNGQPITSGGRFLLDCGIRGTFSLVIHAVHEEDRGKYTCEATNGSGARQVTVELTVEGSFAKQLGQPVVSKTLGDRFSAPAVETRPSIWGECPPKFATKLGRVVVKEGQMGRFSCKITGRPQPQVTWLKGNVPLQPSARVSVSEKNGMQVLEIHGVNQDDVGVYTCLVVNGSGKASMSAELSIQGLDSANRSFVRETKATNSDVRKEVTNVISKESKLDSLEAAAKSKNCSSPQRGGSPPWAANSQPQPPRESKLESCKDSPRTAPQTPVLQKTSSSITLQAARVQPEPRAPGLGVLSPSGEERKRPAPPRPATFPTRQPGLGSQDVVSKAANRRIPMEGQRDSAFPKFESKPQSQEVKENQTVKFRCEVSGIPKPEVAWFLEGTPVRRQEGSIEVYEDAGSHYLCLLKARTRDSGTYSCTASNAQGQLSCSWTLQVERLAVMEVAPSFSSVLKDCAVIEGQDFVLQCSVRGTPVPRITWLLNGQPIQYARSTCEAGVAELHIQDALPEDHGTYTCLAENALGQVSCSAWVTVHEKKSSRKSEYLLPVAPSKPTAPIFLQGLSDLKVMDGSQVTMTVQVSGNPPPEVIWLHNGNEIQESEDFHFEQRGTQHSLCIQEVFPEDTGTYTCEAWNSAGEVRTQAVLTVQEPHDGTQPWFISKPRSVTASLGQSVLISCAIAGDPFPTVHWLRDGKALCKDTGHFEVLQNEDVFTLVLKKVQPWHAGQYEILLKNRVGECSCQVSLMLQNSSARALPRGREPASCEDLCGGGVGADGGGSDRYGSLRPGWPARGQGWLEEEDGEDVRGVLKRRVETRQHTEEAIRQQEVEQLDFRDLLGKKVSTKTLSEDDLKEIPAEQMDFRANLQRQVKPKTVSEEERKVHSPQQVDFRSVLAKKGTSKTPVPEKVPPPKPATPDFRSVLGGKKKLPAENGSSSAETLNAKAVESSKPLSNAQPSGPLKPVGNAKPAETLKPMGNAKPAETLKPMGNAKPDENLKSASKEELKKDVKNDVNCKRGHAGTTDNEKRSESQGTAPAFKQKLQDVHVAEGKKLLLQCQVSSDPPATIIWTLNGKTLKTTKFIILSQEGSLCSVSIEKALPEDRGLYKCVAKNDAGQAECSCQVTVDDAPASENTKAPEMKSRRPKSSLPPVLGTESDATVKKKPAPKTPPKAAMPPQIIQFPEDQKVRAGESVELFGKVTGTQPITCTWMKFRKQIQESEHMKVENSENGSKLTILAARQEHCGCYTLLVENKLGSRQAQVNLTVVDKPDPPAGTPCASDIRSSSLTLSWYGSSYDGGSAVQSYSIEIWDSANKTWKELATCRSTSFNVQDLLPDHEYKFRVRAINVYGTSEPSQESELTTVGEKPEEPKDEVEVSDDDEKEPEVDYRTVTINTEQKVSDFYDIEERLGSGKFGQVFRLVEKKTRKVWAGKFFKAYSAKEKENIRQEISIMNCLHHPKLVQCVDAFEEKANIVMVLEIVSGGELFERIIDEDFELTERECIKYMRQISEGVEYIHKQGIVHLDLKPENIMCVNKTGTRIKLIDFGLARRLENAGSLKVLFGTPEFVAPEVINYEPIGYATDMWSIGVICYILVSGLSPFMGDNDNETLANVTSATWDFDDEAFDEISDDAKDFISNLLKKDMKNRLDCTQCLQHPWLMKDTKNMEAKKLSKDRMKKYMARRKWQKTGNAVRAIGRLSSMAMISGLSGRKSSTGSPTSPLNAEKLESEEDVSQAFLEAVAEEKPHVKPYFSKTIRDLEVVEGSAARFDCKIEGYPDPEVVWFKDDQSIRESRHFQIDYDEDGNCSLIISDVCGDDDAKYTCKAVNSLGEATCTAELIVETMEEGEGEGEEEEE
Chain of Serine/threonine-protein kinase N1 (Homo sapiens) (Q16512 2-942 limits assumed): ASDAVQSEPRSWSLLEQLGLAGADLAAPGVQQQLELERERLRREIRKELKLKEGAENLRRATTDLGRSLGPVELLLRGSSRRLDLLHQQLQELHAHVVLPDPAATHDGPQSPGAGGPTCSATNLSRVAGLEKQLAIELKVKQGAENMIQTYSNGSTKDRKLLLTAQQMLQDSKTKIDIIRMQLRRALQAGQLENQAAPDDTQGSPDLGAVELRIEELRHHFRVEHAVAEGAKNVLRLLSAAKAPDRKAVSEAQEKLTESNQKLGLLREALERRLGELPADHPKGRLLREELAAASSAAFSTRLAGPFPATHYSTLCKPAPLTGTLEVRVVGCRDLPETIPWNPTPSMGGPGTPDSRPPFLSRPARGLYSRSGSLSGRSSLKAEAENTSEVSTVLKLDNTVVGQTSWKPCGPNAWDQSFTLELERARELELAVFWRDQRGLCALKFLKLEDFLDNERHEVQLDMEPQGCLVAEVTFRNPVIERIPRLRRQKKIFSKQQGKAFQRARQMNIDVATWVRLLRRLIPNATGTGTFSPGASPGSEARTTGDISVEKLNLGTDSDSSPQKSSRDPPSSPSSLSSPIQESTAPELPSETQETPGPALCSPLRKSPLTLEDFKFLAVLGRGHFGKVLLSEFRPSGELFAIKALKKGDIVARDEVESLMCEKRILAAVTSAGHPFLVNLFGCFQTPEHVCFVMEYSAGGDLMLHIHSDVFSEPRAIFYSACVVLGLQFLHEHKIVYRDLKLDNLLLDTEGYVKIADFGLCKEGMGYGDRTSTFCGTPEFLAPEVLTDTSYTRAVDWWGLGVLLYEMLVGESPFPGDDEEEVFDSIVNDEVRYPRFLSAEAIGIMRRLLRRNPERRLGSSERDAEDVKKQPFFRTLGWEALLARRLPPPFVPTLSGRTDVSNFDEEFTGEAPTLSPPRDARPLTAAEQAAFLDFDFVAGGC

On to `O[C@H]1CC[C@H](Nc2nccc(-n3ccc4ccccc43)n2)CC1`, for which the inhibition in assay [1] is under 50%; in [2], under 50%; in assay [3], 93%; in [4], under 50%; in [5], under 50%; in assay [6] it was under 50%. In addition, the inhibition in assay [7] is under 50%; in assay [8], under 50%; in assay [9], under 50%; in assay [10] it was 65%; in [11], 97%.
Take `O[C@H]1CC[C@H](Nc2nccc(-n3nnc4ccccc43)n2)CC1`: the inhibition is under 50% in [1]; 86% in assay [2]; 97% in [3]; under 50% in [4]; under 50% in assay [5]; under 50% in [6]. The inhibition was 72% in assay [7]; under 50% in assay [8]; 94% in assay [9]; 88% in assay [10]; 100% in assay [11]. For the same compound, in the assay listed under Homo sapiens, the Ratio IC50 was found to be 4.
On to `CS(=O)(=O)CCCOc1cccc2c1ccn2-c1ccnc(N[C@H]2CC[C@H](C(=O)N3CCC(O)CC3)CC2)n1`, for which the inhibition in assay [11] is over 85%.
Turning to `O=C([C@H]1CC[C@H](Nc2nccc(-n3nnc4ccccc43)n2)CC1)N1CCOCC1`, in the assay listed under Homo sapiens, the Ratio IC50 came to 4.
Consider `O[C@H]1CC[C@H](Nc2nccc(-n3ncc4ccccc43)n2)CC1`, for which the inhibition in assay [1] was under 50%; in assay [2], 91%; in [3], 95%; in assay [4], under 50%; in assay [5], under 50%; in [6] it was under 50%. Further, the inhibition in [7] is under 50%; in assay [8] it was under 50%; in [9] it was 74%; in assay [10], under 50%; in assay [11] it was 97%.
In the case of `O[C@H]1CC[C@H](Nc2nccc(-c3n[nH]c4ccccc34)n2)CC1`, the values for the inhibition in assay [4] and in assay [5] were under 50% and 82%, respectively.
Regarding `N[C@H]1CC[C@H](Nc2nccc(-n3nnc4ccccc43)n2)CC1`, the Ratio IC50 in the assay listed under Homo sapiens was 4.
